In brackets after ≈: the same amount, converted by molar mass.
Experiments:
Type in all cases: functional
[1] = test system: Streptococcus suis; assay: Antibacterial activity against Streptococcus suis BB1017 isolate after 24 hrs
Procedure, shortened: (§1)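 Broth microdilution MIC assay against S. suis collection strain or Spanish/South American swine clinical isolates, incubated at 37°C for 24 h; MIC reported in μg/ml.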

[2] = test system: Streptococcus suis; assay: Antibacterial activity against Streptococcus suis ATCC 43765 after 24 hrs; details: ATCC 43765, 24 h; procedure, shortened: as §1
[3] = test system: Streptococcus suis; assay: Antibacterial activity against Streptococcus suis BB1001 isolate after 24 hrs; procedure, shortened: as §1
[4] = test system: Streptococcus suis; assay: Antibacterial activity against Streptococcus suis BB1002 isolate after 24 hrs; procedure, shortened: as §1
[5] = test system: Streptococcus suis; assay: Antibacterial activity against Streptococcus suis BB1003 isolate after 24 hrs; procedure, shortened: as §1
[6] = test system: Streptococcus suis; assay: Antibacterial activity against Streptococcus suis BB1004 isolate after 24 hrs; procedure, shortened: as §1
[7] = test system: Streptococcus suis; assay: Antibacterial activity against Streptococcus suis BB1005 isolate after 24 hrs; procedure, shortened: as §1
[8] = test system: Streptococcus suis; assay: Antibacterial activity against Streptococcus suis BB1006 isolate after 24 hrs; procedure, shortened: as §1
[9] = test system: Streptococcus suis; assay: Antibacterial activity against Streptococcus suis BB1007 isolate after 24 hrs; procedure, shortened: as §1
[10] = test system: Streptococcus suis; assay: Antibacterial activity against Streptococcus suis BB1008 isolate after 24 hrs; procedure, shortened: as §1
[11] = test system: Streptococcus suis; assay: Antibacterial activity against Streptococcus suis BB1009 isolate after 24 hrs; procedure, shortened: as §1
[12] = test system: Streptococcus suis; assay: Antibacterial activity against Streptococcus suis BB1010 isolate after 24 hrs; procedure, shortened: as §1
[13] = test system: Streptococcus suis; assay: Antibacterial activity against Streptococcus suis BB1011 isolate after 24 hrs
[14] = test system: Streptococcus suis; assay: Antibacterial activity against Streptococcus suis BB1012 isolate after 24 hrs; procedure, shortened: as §1
[15] = test system: Streptococcus suis; assay: Antibacterial activity against Streptococcus suis BB1013 isolate after 24 hrs; procedure, shortened: as §1
[16] = test system: Streptococcus suis; assay: Antibacterial activity against Streptococcus suis BB1014 isolate after 24 hrs; procedure, shortened: as §1
[17] = test system: Streptococcus suis; assay: Antibacterial activity against Streptococcus suis BB1015 isolate after 24 hrs; procedure, shortened: as §1
[18] = test system: Streptococcus suis; assay: Antibacterial activity against Streptococcus suis BB1016 isolate after 24 hrs; procedure, shortened: as §1
[19] = test system: Streptococcus suis; assay: Antibacterial activity against Streptococcus suis ATCC 43765 in presence of 10 ug/ml reserpine after 24 hrs; details: ATCC 43765, 24 h; procedure, shortened: as §1
[20] = test system: Streptococcus suis; assay: Antibacterial activity against Streptococcus suis BB1001 isolate in presence of 10 ug/ml reserpine after 24 hrs; procedure, shortened: as §1
[21] = test system: Streptococcus suis; assay: Antibacterial activity against Streptococcus suis BB1002 isolate in presence of 10 ug/ml reserpine after 24 hrs; procedure, shortened: as §1
[22] = test system: Streptococcus suis; assay: Antibacterial activity against Streptococcus suis BB1003 isolate in presence of 10 ug/ml reserpine after 24 hrs; procedure, shortened: as §1
[23] = test system: Streptococcus suis; assay: Antibacterial activity against Streptococcus suis BB1004 isolate in presence of 10 ug/ml reserpine after 24 hrs; procedure, shortened: as §1
[24] = test system: Streptococcus suis; assay: Antibacterial activity against Streptococcus suis BB1005 isolate in presence of 10 ug/ml reserpine after 24 hrs; procedure, shortened: as §1
[25] = test system: Streptococcus suis; assay: Antibacterial activity against Streptococcus suis BB1006 isolate in presence of 10 ug/ml reserpine after 24 hrs; procedure, shortened: as §1
[26] = test system: Streptococcus suis; assay: Antibacterial activity against Streptococcus suis BB1007 isolate in presence of 10 ug/ml reserpine after 24 hrs; procedure, shortened: as §1
[27] = test system: Streptococcus suis; assay: Antibacterial activity against Streptococcus suis BB1008 isolate in presence of 10 ug/ml reserpine after 24 hrs; procedure, shortened: as §1
[28] = test system: Streptococcus suis; assay: Antibacterial activity against Streptococcus suis BB1009 isolate in presence of 10 ug/ml reserpine after 24 hrs
Procedure, shortened: (§2)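 Clinical swine S. suis isolates; MIC by microdilution, 37°C for 24 h, ciprofloxacin tested with reserpine added; MIC reported in μg/ml.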

[29] = test system: Streptococcus suis; assay: Antibacterial activity against Streptococcus suis BB1010 isolate in presence of 10 ug/ml reserpine after 24 hrs; procedure, shortened: as §2
[30] = test system: Streptococcus suis; assay: Antibacterial activity against Streptococcus suis BB1011 isolate in presence of 10 ug/ml reserpine after 24 hrs; procedure, shortened: as §2
[31] = test system: Streptococcus suis; assay: Antibacterial activity against Streptococcus suis BB1012 isolate in presence of 10 ug/ml reserpine after 24 hrs; procedure, shortened: as §2
[32] = test system: Streptococcus suis; assay: Antibacterial activity against Streptococcus suis BB1013 isolate in presence of 10 ug/ml reserpine after 24 hrs; procedure, shortened: as §2
[33] = test system: Streptococcus suis; assay: Antibacterial activity against Streptococcus suis BB1014 isolate in presence of 10 ug/ml reserpine after 24 hrs; procedure, shortened: as §2
[34] = test system: Streptococcus suis; assay: Antibacterial activity against Streptococcus suis BB1015 isolate in presence of 10 ug/ml reserpine after 24 hrs; procedure, shortened: as §2
[35] = test system: Streptococcus suis; assay: Antibacterial activity against Streptococcus suis BB1016 isolate in presence of 10 ug/ml reserpine after 24 hrs; procedure, shortened: as §2
[36] = test system: Streptococcus suis; assay: Antibacterial activity against Streptococcus suis BB1017 isolate in presence of 10 ug/ml reserpine after 24 hrs; procedure, shortened: as §2

Row | Structure (SMILES) | MIC [1] | MIC [2] | MIC [3] | MIC [4] | MIC [5] | MIC [6] | MIC [7] | MIC [8] | MIC [9] | MIC [10] | MIC [11] | MIC [12] | MIC [13] | MIC [14] | MIC [15] | MIC [16] | MIC [17] | MIC [18] | further results
1 | C[C@H]1COc2c(N3CCN(C)CC3)c(F)cc3c(=O)c(C(=O)O)cn1c23.C[C@H]1COc2c(N3CCN(C)CC3)c(F)cc3c(=O)c(C(=O)O)cn1c23.O [LEVOFLOXACIN] | 64 µg/mL | 1 µg/mL | 1 µg/mL | 1 µg/mL | 0.5 µg/mL | 1 µg/mL | 0.5 µg/mL | 1 µg/mL | 2 µg/mL | 16 µg/mL | 16 µg/mL | 32 µg/mL | 16 µg/mL | 16 µg/mL | 16 µg/mL | 32 µg/mL | 16 µg/mL | 32 µg/mL | 
2 | CCn1cc(C(=O)O)c(=O)c2ccc(C)nc21 [NALIDIXIC ACID] | > 64 µg/mL | > 64 µg/mL | > 64 µg/mL | > 64 µg/mL | > 64 µg/mL | > 64 µg/mL | > 64 µg/mL | > 64 µg/mL | > 64 µg/mL | > 64 µg/mL | > 64 µg/mL | > 64 µg/mL | > 64 µg/mL | > 64 µg/mL | > 64 µg/mL | > 64 µg/mL | > 64 µg/mL | > 64 µg/mL | 
3 | CCN1CCN(c2cc3c(cc2F)c(=O)c(C(=O)O)cn3C2CC2)CC1 [ENROFLOXACIN] | 16 µg/mL (≈ 44.5 µM) | 0.5 µg/mL (≈ 1.39 µM) | 0.5 µg/mL (≈ 1.39 µM) | 0.5 µg/mL (≈ 1.39 µM) | 0.5 µg/mL (≈ 1.39 µM) | 0.5 µg/mL (≈ 1.39 µM) | 0.25 µg/mL (≈ 0.696 µM) | 1 µg/mL (≈ 2.78 µM) | 4 µg/mL (≈ 11.1 µM) | 32 µg/mL (≈ 89 µM) | 16 µg/mL (≈ 44.5 µM) | 32 µg/mL (≈ 89 µM) | 16 µg/mL (≈ 44.5 µM) | 8 µg/mL (≈ 22.3 µM) | 8 µg/mL (≈ 22.3 µM) | 16 µg/mL (≈ 44.5 µM) | 16 µg/mL (≈ 44.5 µM) | 8 µg/mL (≈ 22.3 µM) | 
4 | CCn1cc(C(=O)O)c(=O)c2cc(F)c(N3CCNCC3)cc21 [NORFLOXACIN] | > 64 µg/mL | 4 µg/mL (≈ 12.5 µM) | 2 µg/mL (≈ 6.26 µM) | 2 µg/mL (≈ 6.26 µM) | 4 µg/mL (≈ 12.5 µM) | 2 µg/mL (≈ 6.26 µM) | 4 µg/mL (≈ 12.5 µM) | 32 µg/mL (≈ 100 µM) | 16 µg/mL (≈ 50.1 µM) | > 64 µg/mL | 32 µg/mL (≈ 100 µM) | > 64 µg/mL | 32 µg/mL (≈ 100 µM) | > 64 µg/mL | > 64 µg/mL | > 64 µg/mL | > 64 µg/mL | > 64 µg/mL | 
5 | O=C(O)c1cn(C2CC2)c2cc(N3CCNCC3)c(F)cc2c1=O [CIPROFLOXACIN] | 64 µg/mL (≈ 193 µM) | 0.5 µg/mL (≈ 1.51 µM) | 0.5 µg/mL (≈ 1.51 µM) | 0.5 µg/mL (≈ 1.51 µM) | 0.5 µg/mL (≈ 1.51 µM) | 0.5 µg/mL (≈ 1.51 µM) | 0.5 µg/mL (≈ 1.51 µM) | 2 µg/mL (≈ 6.04 µM) |  | 64 µg/mL (≈ 193 µM) | 32 µg/mL (≈ 96.6 µM) | 32 µg/mL (≈ 96.6 µM) | 16 µg/mL (≈ 48.3 µM) | 32 µg/mL (≈ 96.6 µM) | 64 µg/mL (≈ 193 µM) | 64 µg/mL (≈ 193 µM) | 32 µg/mL (≈ 96.6 µM) | 32 µg/mL (≈ 96.6 µM) | MIC [19]: 0.5 µg/mL; MIC [20]: 0.5 µg/mL; MIC [21]: 0.5 µg/mL; MIC [22]: 0.5 µg/mL; MIC [23]: 0.5 µg/mL; MIC [24]: 0.5 µg/mL; MIC [25]: 1 µg/mL; MIC [26]: 4 µg/mL; MIC [27]: 32 µg/mL; MIC [28]: 16 µg/mL; MIC [29]: 16 µg/mL; MIC [30]: 16 µg/mL; MIC [31]: 16 µg/mL; MIC [32]: 16 µg/mL; MIC [33]: 16 µg/mL; MIC [34]: 16 µg/mL; MIC [35]: 16 µg/mL; MIC [36]: 16 µg/mL
